ChEMBL document CHEMBL1152892, “Synthesis and biological evaluation of 3,6-disubstituted [1,2,4]triazolo[3,4-b][1,3,4]thiadiazole derivatives as a novel class of potential anti-tumor agents” (Eur J Med Chem, 2009)
Blank lines part the entries; values can stand above or below the compound they belong to. Activity calls are given as the source filed them. The calls are words filed in the database; no cut-off is given here.

Columns and labels:
[1] = Inhibition of CDK4/Cyclin D
[2] = molecular target: Cyclin-dependent kinase 1/cyclin B1 (Homo sapiens, UniProt P06493); assay: Inhibition of CDK1/Cyclin B; type: protein-complex assay
[3] = molecular target: Cyclin-dependent kinase 2 (Homo sapiens, UniProt P24941); assay: Inhibition of CDK2/Cyclin A
A498 = assay: Cytotoxicity against human A498 cells after 48 hrs by sulforhodamine B assay; type: functional; settings: for GI50: A498, 48 h
How it was run: (§1)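 NCI human tumor panel. Cells in RPMI 1640 with 5% FBS and 2 mM L-glutamine, 5000–40,000 cells/well by growth characteristics, 24 h preincubation at 37 °C. Compound added at time zero at five 10-fold dilutions, top concentration agent-dependent. Incubated 48 h (5% CO2, 100% humidity), then sulforhodamine B stain and plate-reader OD. GI50 and TGI are the concentrations giving 50% and total growth inhibition, in µM.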

CAKI-1 = assay: Cytotoxicity against human Caki1 cells after 48 hrs by sulforhodamine B assay; type: functional; settings: for GI50: CAKI-1, 48 h; how it was run: as §1
[4] = (§2) Cytotoxicity against human Hs 578T cells after 48 hrs by sulforhodamine B assay; type: functional; how it was run: as §1
TK-10 = assay: Cytotoxicity against human TK10 cells after 48 hrs by sulforhodamine B assay; type: functional; settings: for GI50: TK-10, 48 h; how it was run: as §1
HCC 2998 = assay: Cytotoxicity against human HCC2998 cells after 48 hrs by sulforhodamine B assay; type: functional; how it was run: as §1
ACHN = assay: Cytotoxicity against human ACHN cells after 48 hrs by sulforhodamine B assay; type: functional; how it was run: as §1
SR = assay: Cytotoxicity against human SR cells after 48 hrs by sulforhodamine B assay; type: functional; how it was run: as §1
OVCAR-3 = assay: Cytotoxicity against human OVCAR-3 cells after 48 hrs by sulforhodamine B assay; type: functional; how it was run: as §1
UACC-62 = assay: Cytotoxicity against human UACC62 cells after 48 hrs by sulforhodamine B assay; type: functional; settings: for GI50: UACC-62, 48 h; how it was run: as §1
BT-549 = assay: Cytotoxicity against human BT549 cells after 48 hrs by sulforhodamine B assay; type: functional; how it was run: as §1
SF-268 = assay: Cytotoxicity against human SF268 cells after 48 hrs by sulforhodamine B assay; type: functional; how it was run: as §1
LOX IMVI = assay: Cytotoxicity against human LOXIMVI cells after 48 hrs by sulforhodamine B assay; type: functional; how it was run: as §1
SF-539 = assay: Cytotoxicity against human SF539 cells after 48 hrs by sulforhodamine B assay; type: functional; how it was run: as §1
HOP-62 = assay: Cytotoxicity against human HOP62 cells after 48 hrs by sulforhodamine B assay; type: functional; how it was run: as §1
SNB-75 = assay: Cytotoxicity against human SNB75 cells after 48 hrs by sulforhodamine B assay; type: functional; how it was run: as §1
HOP-92 = assay: Cytotoxicity against human HOP92 cells after 48 hrs by sulforhodamine B assay; type: functional; settings: for GI50: HOP-92, 48 h; how it was run: as §1
RPMI8266 = assay: (§3) Cytotoxicity against human […] cells after 48 hrs by sulforhodamine B assay; type: functional; how it was run: as §1
MCF7 [5] = assay: Cytotoxicity against human MCF7 cells after 48 hrs by sulforhodamine B assay; type: functional; settings: for GI50: MCF7, 48 h; how it was run: as §1
HCT-15 = assay: Cytotoxicity against human HCT15 cells after 48 hrs by sulforhodamine B assay; type: functional; settings: for GI50: HCT-15, 48 h; how it was run: as §1
MCF7 [6] = assay: Antitumor activity against human MCF7 cells assessed as cell growth at 10 uM after 48 hrs by sulforhodamine B assay; type: functional; settings: MCF7, 48 h, read-out: Activity
How it was run: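 NCI primary screen, single concentration 10^-5 M against MCF7, NCI-H460 and SF-268. Cells in RPMI 1640 with 5% FBS and 2 mM L-glutamine, seeded at 5000–40,000 cells/well by cell type, preincubated 24 h at 37 °C. Compound added at time zero, then 48 h incubation (5% CO2, 100% humidity). Growth read by sulforhodamine B optical density, reported as growth percentage.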

HCT-116 [7] = assay: Antitumor activity against human HCT116 cells xenografted in nude mouse; type: functional, cell-based
NCI-H322M = assay: Cytotoxicity against human NCI-H322M cells after 48 hrs by sulforhodamine B assay; type: functional; how it was run: as §1
KM12 = assay: Cytotoxicity against human KM12 cells after 48 hrs by sulforhodamine B assay; type: functional; settings: for GI50: KM12, 48 h; how it was run: as §1
NCI-H226 = assay: Cytotoxicity against human NCI-H226 cells after 48 hrs by sulforhodamine B assay; type: functional; settings: NCI-H226, 48 h; how it was run: as §1
Hs-578T = assay: as §2; type: functional; how it was run: as §1
HCT-116 [8] = assay: Cytotoxicity against human HCT116 cells after 48 hrs by sulforhodamine B assay; type: functional; how it was run: as §1
CCRF-CEM = assay: Cytotoxicity against human CCRF-CEM cells after 48 hrs by sulforhodamine B assay; type: functional; how it was run: as §1
OVCAR-4 = assay: Cytotoxicity against human OVCAR4 cells after 48 hrs by sulforhodamine B assay; type: functional; how it was run: as §1
[9] = as §3; type: functional; how it was run: as §1

Cyclin-dependent kinase 1/cyclin B1, sequence (P06493 whole entry): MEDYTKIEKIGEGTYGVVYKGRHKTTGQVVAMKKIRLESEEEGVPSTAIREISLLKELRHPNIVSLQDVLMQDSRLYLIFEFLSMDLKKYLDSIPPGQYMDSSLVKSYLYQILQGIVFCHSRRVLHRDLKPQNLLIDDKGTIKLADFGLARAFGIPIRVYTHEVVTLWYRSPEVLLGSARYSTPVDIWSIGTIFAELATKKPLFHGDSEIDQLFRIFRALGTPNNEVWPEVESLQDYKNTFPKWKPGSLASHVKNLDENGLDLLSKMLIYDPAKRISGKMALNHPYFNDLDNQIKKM
Cyclin-dependent kinase 1/cyclin B1, sequence (P14635 whole entry, further chain): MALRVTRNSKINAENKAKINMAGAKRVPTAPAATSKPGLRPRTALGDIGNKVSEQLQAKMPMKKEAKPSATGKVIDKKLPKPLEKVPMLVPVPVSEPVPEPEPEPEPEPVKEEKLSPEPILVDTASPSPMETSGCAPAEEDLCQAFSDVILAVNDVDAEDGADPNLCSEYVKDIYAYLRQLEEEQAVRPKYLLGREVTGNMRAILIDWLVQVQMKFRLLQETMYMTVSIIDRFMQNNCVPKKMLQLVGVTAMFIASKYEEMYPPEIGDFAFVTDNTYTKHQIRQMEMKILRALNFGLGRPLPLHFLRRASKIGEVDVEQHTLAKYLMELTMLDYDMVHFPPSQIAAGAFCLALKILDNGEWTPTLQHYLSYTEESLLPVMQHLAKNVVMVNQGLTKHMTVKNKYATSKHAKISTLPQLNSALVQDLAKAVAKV

Compound: S=c1[nH]c(=S)c2c(Cc3nn4c(COc5ccc(Cl)cc5)nnc4s3)n[nH]c2[nH]1
IC50 [1]: > 48 µM
IC50 [2]: 29 µM
IC50 [3]: 37 µM

Compound: CCSc1nn2c(Cc3ccccc3)nnc2s1
IC50 [1]: > 48 µM
IC50 [2]: > 120 µM
IC50 [3]: 24 µM

Compound: Clc1ccc(OCc2nnc3sc(SSc4nn5c(COc6ccc(Cl)cc6)nnc5s4)nn23)cc1
GI50 (NCI-H226): 87.1 µM
GI50 (A498): 28.8 µM
GI50 (CAKI-1): 77.6 µM
IC50 [1]: 8 µM
pGI50 (Hs-578T): inactive
GI50 (TK-10): 72.4 µM
pGI50 (HCT-116 [8]): inactive
GI50 (HCC 2998; HCC 2998, 48 h): 16.2 µM
GI50 (CCRF-CEM): 75.9 µM
pGI50 (ACHN): inactive
IC50 [2]: 11 µM
GI50 (SR): 14.1 µM
IC50 [3]: 0.82 µM
GI50 (OVCAR-3; OVCAR-3, 48 h): 35.5 µM
GI50 (UACC-62): 44.7 µM
GI50 (BT-549; BT-549, 48 h): 47.9 µM
pGI50 (SF-268): inactive
pGI50 (SF-539): inactive
GI50 (HOP-62; HOP-62, 48 h): 66.1 µM
GI50 (OVCAR-4; OVCAR-4, 48 h): 46.8 µM
pGI50 (SNB-75): inactive
GI50 (HOP-92): 18.2 µM
GI50 [9]: 44.7 µM
GI50 (MCF7 [5]): 44.7 µM
GI50 (HCT-15): 87.1 µM
growth at 10 µM (MCF7 [6]): 147%
Activity (HCT-116 [7]): inactive
pGI50 (KM12): inactive

Compound: Cc1nnc2sc(Cc3sc(N)nc3O)nn12
GI50 (NCI-H226): 77.6 µM
pGI50 (A498): inactive
GI50 (CAKI-1): 63.1 µM
IC50 [1]: 12 µM
pGI50 (Hs-578T): inactive
pGI50 (TK-10): inactive
GI50 (HCT-116 [8]; HCT-116, 48 h): 83.2 µM
pGI50 (HCC 2998): inactive
pGI50 (CCRF-CEM): inactive
pGI50 (ACHN): inactive
IC50 [2]: 12 µM
pGI50 (SR): inactive
IC50 [3]: 0.25 µM
pGI50 (OVCAR-3): inactive
pGI50 (UACC-62): inactive
pGI50 (BT-549): inactive
pGI50 (SF-268): inactive
pGI50 (LOX IMVI): inactive
pGI50 (SF-539): inactive
pGI50 (HOP-62): inactive
pGI50 (OVCAR-4): inactive
pGI50 (SNB-75): inactive
pGI50 (HOP-92): inactive
pGI50 (MCF7 [5]): inactive
pGI50 (HCT-15): inactive
growth at 10 µM (MCF7 [6]): 130%
GI50 (NCI-H322M): 87.1 µM
GI50 (KM12): 97.7 µM

Compound: Sc1nn2c(Cc3ccccc3)nnc2s1
IC50 [1]: 37 µM
IC50 [2]: 25 µM
IC50 [3]: 23 µM

Compound: Cc1nnc2sc(S)nn12
IC50 [1]: 23 µM
IC50 [2]: 19 µM
IC50 [3]: 6.8 µM

Compound: c1ccc(Cc2nnc3sc(SSc4nn5c(Cc6ccccc6)nnc5s4)nn23)cc1
IC50 [1]: 25 µM
IC50 [2]: 5.3 µM
IC50 [3]: 15 µM

Compound: Cc1nnc2sc(NN)nn12
IC50 [1]: > 120 µM
IC50 [2]: 22 µM
IC50 [3]: 11 µM

Continued, in another order:

IC50 [1]: 3 µM
IC50 [2]: 0.91 µM
IC50 [3]: 0.18 µM
Compound: Nc1nc(O)c(Cc2nn3c(COc4ccc(Cl)cc4)nnc3s2)s1
GI50 (A498): 0.0537 µM
pGI50 (CAKI-1): inactive
GI50 [4]: 31.6 µM
GI50 (TK-10): 45.7 µM
pGI50 (HCC 2998): inactive
GI50 (ACHN): 35.5 µM
GI50 (SR): 49 µM
pGI50 (OVCAR-3): inactive
GI50 (UACC-62): 31.6 µM
pGI50 (BT-549): inactive
pGI50 (SF-268): inactive
GI50 (LOX IMVI): 3.63 µM
GI50 (SF-539; SF-539, 48 h): 39.8 µM
pGI50 (HOP-62): inactive
pGI50 (SNB-75): inactive
GI50 (HOP-92): 97.7 µM
pGI50 (RPMI8266): inactive
GI50 (MCF7 [5]): > 100 µM
GI50 (HCT-15): 0.741 µM
growth at 10 µM (MCF7 [6]): 0%
Activity (HCT-116 [7]): Active
GI50 (NCI-H322M): 11.2 µM
GI50 (KM12): 7.41 µM

IC50 [1]: > 48 µM
IC50 [2]: > 120 µM
IC50 [3]: 14 µM
Compound: Nc1nc(O)c(Cc2nn3c(Cc4ccccc4)nnc3s2)s1

IC50 [1]: > 48 µM
IC50 [2]: 14 µM
IC50 [3]: 24 µM
Compound: S=c1[nH]c(=S)c2c(Cc3nn4c(Cc5ccccc5)nnc4s3)n[nH]c2[nH]1

IC50 [1]: > 48 µM
IC50 [2]: > 120 µM
IC50 [3]: > 28 µM
Compound: NNc1nn2c(Cc3ccccc3)nnc2s1
